This note sets out measurements from ChEMBL document CHEMBL3817780, “Structure-Based Design of 1,4-Dibenzoylpiperazines as β-Catenin/B-Cell Lymphoma 9 Protein-Protein Interaction Inhibitors” (ACS Med Chem Lett, 2016).

One data set relates to SW480. In words: Cytotoxicity against Wnt-activated human SW480 cells assessed as reduction in cell viability after 72 hrs by MTS assay. To be noted: SW480, 72 h. The class given is functional, cell-based. In general terms: Tetrazolium assays rely on reduction of a dye to a coloured formazan, in cell work by metabolically active cells.
The target of data set [1] is T1, beta-catenin-B-cell lymphoma 9 protein complex (Homo sapiens, UniProt P35222).
T1 sequence (P35222 whole entry): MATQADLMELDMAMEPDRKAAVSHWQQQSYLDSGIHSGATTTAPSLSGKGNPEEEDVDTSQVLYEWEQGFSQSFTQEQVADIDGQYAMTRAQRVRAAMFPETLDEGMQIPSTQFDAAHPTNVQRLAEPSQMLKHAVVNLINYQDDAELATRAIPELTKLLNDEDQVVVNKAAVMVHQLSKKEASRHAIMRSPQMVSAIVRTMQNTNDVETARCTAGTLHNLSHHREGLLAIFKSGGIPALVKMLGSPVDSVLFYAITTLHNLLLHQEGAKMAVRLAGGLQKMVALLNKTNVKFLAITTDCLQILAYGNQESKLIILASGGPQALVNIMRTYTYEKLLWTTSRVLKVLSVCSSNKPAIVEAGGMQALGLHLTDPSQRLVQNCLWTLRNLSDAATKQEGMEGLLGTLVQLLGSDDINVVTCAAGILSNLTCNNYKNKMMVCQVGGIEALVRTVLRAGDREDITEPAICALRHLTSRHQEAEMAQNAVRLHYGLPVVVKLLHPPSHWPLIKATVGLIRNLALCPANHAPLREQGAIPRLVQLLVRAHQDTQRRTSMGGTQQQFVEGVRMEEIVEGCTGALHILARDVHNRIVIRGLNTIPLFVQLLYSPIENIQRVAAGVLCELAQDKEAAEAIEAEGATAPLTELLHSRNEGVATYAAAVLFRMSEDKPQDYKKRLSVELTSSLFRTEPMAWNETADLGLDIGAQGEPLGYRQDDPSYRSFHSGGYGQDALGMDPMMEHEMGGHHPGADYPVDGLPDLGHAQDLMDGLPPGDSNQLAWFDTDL
T1 sequence (O00512 whole entry): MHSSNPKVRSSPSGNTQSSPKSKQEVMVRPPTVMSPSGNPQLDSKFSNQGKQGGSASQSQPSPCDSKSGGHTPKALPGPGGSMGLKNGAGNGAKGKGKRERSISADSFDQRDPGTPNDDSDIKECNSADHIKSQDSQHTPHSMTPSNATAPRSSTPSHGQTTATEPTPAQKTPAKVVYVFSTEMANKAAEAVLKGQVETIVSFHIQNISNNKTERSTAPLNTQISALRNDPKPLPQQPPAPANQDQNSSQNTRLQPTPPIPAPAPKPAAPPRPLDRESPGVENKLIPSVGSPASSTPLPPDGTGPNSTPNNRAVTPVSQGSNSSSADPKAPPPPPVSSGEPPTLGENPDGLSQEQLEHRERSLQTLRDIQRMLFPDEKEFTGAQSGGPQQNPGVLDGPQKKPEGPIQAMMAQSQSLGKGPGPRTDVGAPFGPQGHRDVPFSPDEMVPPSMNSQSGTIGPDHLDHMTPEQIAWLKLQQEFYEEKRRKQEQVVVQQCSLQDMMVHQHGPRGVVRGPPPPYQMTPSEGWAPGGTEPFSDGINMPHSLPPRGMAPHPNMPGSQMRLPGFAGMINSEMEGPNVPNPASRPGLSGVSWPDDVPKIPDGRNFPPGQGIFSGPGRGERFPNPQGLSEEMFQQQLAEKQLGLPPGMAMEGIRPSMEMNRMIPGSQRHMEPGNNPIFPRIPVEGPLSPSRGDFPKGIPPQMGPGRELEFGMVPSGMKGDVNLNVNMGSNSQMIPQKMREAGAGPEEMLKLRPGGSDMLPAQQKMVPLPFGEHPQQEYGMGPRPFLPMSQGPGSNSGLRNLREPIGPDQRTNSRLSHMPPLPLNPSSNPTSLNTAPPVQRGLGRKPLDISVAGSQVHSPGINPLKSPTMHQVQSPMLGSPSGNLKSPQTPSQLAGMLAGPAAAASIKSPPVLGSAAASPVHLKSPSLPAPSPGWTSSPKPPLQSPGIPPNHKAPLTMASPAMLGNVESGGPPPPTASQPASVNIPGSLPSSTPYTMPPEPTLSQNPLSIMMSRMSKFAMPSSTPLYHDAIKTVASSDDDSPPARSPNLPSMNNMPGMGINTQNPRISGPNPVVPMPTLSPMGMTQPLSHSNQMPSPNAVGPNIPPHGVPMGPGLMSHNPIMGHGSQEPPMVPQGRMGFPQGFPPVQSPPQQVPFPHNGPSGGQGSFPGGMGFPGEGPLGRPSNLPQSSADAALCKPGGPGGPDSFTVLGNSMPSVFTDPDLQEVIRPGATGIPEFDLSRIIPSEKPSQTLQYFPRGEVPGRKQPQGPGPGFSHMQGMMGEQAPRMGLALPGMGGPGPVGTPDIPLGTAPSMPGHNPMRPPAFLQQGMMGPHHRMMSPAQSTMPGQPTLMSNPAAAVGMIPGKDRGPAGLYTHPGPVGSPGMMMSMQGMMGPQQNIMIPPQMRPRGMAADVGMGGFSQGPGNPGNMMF
In words: Competitive inhibition of wild type beta-catenin (unknown origin) expressed in Escherichia coli BL21 DE3 interaction with N-terminally biotinylated human BCL9 (350 to 375 residues) by alpha screen assay. The essentials:
(§1)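 Competitive AlphaScreen binding assays run in parallel against wild-type β-catenin, one with the BCL9 partner and one with the E-cadherin partner; data given as mean ± standard deviation, n = 3.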
For orientation: Bead proximity is the source of the signal in Alpha formats.

The target of data set [2] is T2, Catenin beta-1 (Homo sapiens) (UniProt P35222).
T2 sequence (whole entry): T1 sequence (P35222 whole entry)
In words: Inhibition of beta-catenin (unknown origin) expressed in HEK293 cells after 24 hrs by topflash dual luciferase reporter gene assay. The class given is cell-based. In short, it runs like this: (§2)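 HEK293 cells transfected with pcDNA3.1−β-catenin; TOPFlash reporter carries wild-type Tcf binding sites and FOPFlash carries mutant Tcf sites; luciferase activity read across a dose series; mean ± standard deviation, n = 2.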
(In general: In a reporter assay the amount or activity of a reporter protein is the signal.)

Data set [3] is described as follows: Cytotoxicity against Wnt-activated human HCT116 cells assessed as reduction in cell viability after 72 hrs by MTS assay. The settings on record: HCT-116, 72 h. It counts as functional, cell-based.
Data set [4] concerns A549. In words: Cytotoxicity against Wnt-signaling latent human A549 cells assessed as reduction in cell viability after 72 hrs by MTS assay. It counts as functional, cell-based. To be noted: A549, 72 h.
The next data set has as its system HEK293. Kind of data set: Cytotoxicity against HEK293 cells assessed as reduction in cell viability after 72 hrs by MTS assay. The class given is cell-based. The settings on record: Homo sapiens, HEK293, 72 h.
For data set [5], the system named is A549. In words: Selectivity ratio of IC50 for human A549 cells to IC50 for human SW480 cells. The class given is functional.
In data set [6] the test system is A549. Kind of data set: Selectivity ratio of IC50 for human A549 cells to IC50 for human HCT116 cells. The class given is functional.
Data set [7] can be described thus: Selectivity ratio of IC50 for HEK293 cells to IC50 for human SW480 cells. The class given is ADME, cell-based. To be noted: HEK293 cells versus SW480 cells, read-out: Ratio IC50.
The nature of data set [8]: Selectivity ratio of IC50 for human HEK293 cells to IC50 for human HCT116 cells. The class given is ADME, cell-based. To be noted: HEK293 cells versus HCT116 cells, read-out: Ratio IC50.
Data set [9] has as its target Cadherin-1/Transcription factor 7-like 2 (Homo sapiens, UniProt P12830+Q9NQB0). In words: Competitive inhibition of wild type beta-catenin (unknown origin) expressed in Escherichia coli BL21 DE3 interaction with N-terminally biotinylated human E-cadherin (824 to 887 residues) by alpha screen assay. In short, it runs like this:
as §1

Data set [10] is described as follows: Competitive inhibition of N-terminally fluorescein-labeled human BCL9 (350 to 375 residues) interaction with beta-catenin E155A mutant (138 to 686 residues) (unknown origin) expressed in Escherichia coli BL21 DE3 after 3 hrs by fluorescence polarization assay.
Data set [11] is described as follows: Competitive inhibition of N-terminally fluorescein-labeled human BCL9 (350 to 375 residues) interaction with beta-catenin D145A/E155A double mutant (138 to 686 residues) (unknown origin) expressed in Escherichia coli BL21 DE3 after 3 hrs by fluorescence polarization assay.
The nature of data set [12]: Competitive inhibition of N-terminally fluorescein-labeled human BCL9 (350 to 375 residues) interaction with beta-catenin D145A mutant (138 to 686 residues) (unknown origin) expressed in Escherichia coli BL21 DE3 after 3 hrs by fluorescence polarization assay.
For data set [13], the target named is T2, Catenin beta-1 (Homo sapiens). Kind of data set: Inhibition of beta-catenin (unknown origin) expressed in HEK293 cells up to 100 uM after 24 hrs by fopflash dual luciferase reporter gene assay. It counts as cell-based. The essentials:
as §2

For the next data set, the species on record is Homo sapiens. Kind of data set: Selectivity ratio of Ki for wild type beta-catenin (unknown origin)/ N-terminally biotinylated human BCL9 (350 to 375 residues) interaction to Ki for wild type beta-catenin (unknown origin)/N-terminally biotinylated human E-cadherin (824 to 887 residues) interaction.

The source made the active and inactive calls. The rule behind the calls is not given here.

Chain of Cadherin-1/Transcription factor 7-like 2 (Q9NQB0 whole entry, the tested form may be a part): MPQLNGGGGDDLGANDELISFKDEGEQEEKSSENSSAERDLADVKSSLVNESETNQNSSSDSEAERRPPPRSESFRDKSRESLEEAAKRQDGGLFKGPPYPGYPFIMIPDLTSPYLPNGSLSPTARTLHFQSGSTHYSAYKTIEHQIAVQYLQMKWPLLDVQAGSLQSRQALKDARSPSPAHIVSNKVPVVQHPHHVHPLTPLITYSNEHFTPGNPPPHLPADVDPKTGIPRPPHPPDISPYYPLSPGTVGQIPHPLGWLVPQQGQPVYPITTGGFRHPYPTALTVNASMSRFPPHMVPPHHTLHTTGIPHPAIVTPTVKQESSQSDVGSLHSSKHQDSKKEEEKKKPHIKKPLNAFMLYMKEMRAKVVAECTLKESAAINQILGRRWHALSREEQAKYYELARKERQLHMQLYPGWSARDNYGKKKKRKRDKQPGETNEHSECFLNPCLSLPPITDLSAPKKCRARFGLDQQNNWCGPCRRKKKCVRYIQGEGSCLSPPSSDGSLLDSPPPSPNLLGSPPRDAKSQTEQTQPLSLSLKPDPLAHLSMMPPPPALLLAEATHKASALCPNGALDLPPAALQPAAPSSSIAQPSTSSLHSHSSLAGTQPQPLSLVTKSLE
Chain of Cadherin-1/Transcription factor 7-like 2 (P12830 whole entry, the tested form may be a part): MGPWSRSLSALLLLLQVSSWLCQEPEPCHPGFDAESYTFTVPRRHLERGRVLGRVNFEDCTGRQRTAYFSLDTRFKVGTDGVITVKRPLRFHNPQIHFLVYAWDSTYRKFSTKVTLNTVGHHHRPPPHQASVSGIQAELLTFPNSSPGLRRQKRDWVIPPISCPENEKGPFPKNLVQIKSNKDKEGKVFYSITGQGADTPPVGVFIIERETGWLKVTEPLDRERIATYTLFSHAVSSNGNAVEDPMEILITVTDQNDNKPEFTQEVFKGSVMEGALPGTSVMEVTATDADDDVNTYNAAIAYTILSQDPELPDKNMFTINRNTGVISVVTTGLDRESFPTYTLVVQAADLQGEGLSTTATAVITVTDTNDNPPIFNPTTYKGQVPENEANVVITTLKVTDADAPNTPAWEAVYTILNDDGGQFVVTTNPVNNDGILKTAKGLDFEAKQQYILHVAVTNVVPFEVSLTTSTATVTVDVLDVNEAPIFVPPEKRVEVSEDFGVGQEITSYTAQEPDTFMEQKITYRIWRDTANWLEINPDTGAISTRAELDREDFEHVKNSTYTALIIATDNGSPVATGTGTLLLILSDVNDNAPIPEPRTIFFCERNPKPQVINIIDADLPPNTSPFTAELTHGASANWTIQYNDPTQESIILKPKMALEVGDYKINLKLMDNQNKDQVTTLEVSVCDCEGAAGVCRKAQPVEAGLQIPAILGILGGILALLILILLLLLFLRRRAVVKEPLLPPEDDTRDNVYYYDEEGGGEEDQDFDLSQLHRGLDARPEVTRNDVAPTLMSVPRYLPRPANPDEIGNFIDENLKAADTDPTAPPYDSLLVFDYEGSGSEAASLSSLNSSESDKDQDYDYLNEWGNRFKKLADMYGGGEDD

For `O=C(c1cc(F)cc(N2CCNCC2)c1)N1CCN(C(=O)c2ccc(O[C@H]3CCNC3)c(-c3ccc(F)cc3)c2)CC1`, the IC50 with SW480 stood at 86 µM.
The compound `O=C(c1cc(F)cc(N2CCNCC2)c1)N1CCN(C(=O)c2ccc(O[C@H]3CCNC3)c(C3CCCC3)c2)CC1` showed a Ki in data set [1] of 53 µM.
The same measure, in the same setting: the same measure for `CC(C)c1cc2c(c(O)c1O)[C@@]1(C(=O)O)CCCC(C)(C)[C@@H]1CC2` [CARNOSIC ACID]: 5.3 µM; for `O=C(c1cc(F)cc(N2CCNCC2)c1)N1CCN(C(=O)c2ccc(O[C@H]3CCNC3)c(C3CCC(F)(F)CC3)c2)CC1`: 45 µM; for `CCC1CCC(c2cc(C(=O)N3CCN(C(=O)c4cc(F)cc(N5CCNCC5)c4)CC3)ccc2O[C@H]2CCNC2)CC1` (stereo partly specified): 170 µM.
Compound `O=C(c1cc(F)cc(C2CCNCC2)c1)N1CCN(C(=O)c2ccc(O[C@H]3CCNC3)c(-c3ccc(F)cc3)c2)CC1` displayed a Ki in [1] of 20 µM.
The same measure, in the same setting: the figure for `NCCc1cc(F)cc(C(=O)N2CCN(C(=O)c3cnc(O[C@H]4CCNC4)c(-c4ccc(F)cc4)c3)CC2)c1` is > 500 µM.
Consider `CC1(C)CCC(c2cc(C(=O)N3CCN(C(=O)c4cc(F)cc(N5CCNCC5)c4)CC3)ccc2O[C@H]2CCNC2)CC1`, for which the inhibition constant (Ki) in data set [1] was determined as 70 µM.
Regarding `Cl.Cl.O=C(c1cc(F)cc(N2CCNCC2)c1)N1CCN(C(=O)c2ccc(O[C@H]3CCNC3)c(C3CCC(C(F)(F)F)CC3)c2)CC1` (stereo partly specified), the inhibition entry in [2] is “Dose-dependent effect”. Moreover, in data set [1], the Ki stood at 16 µM. The IC50 in the data set with SW480 is 44 µM; in data set [3] it was 39 µM; in the data set with A549 [4], > 400 µM; with HEK293, 130 µM. In addition, the “Ratio IC50” value in the data set with A549 [5] and in the data set on A549 [6] was >10 each time. The selectivity ratio in data set [7] and in data set [8] was 3 each time.
Turning to `Cl.Cl.O=C(c1cc(F)cc(N2CCNCC2)c1)N1CCN(C(=O)c2ccc(O[C@H]3CCNC3)c(C3CCCCC3)c2)CC1`, in data set [2], the inhibition entry was “Dose-dependent effect”. In addition, the IC50 in [1] came out at 5.6 µM; in data set [9], 550 µM; in the data set on SW480, 22 µM; in [3] it was 26 µM; in the data set with A549 [4], 300 µM; with HEK293 it was 130 µM. For the same compound, the Ki in data set [9] amounted to 510 µM; in data set [10], 39 µM; in data set [11], 53 µM; in data set [12], 29 µM. Besides, the inhibition result in data set [13] was “inactive”. Moreover, the “Ratio IC50” value with A549 [5] and in the data set on A549 [6] was >10 throughout. Further, the selectivity ratio in data set [7] and in [8] was 3 in each case.
The compound `O=C(Nc1ccc(OC2CCNC2)c(-c2ccc(F)cc2)c1)c1ccc(O[C@H]2CCNC2)c(-c2ccc(F)c(F)c2)c1` (stereo partly specified) had a Ki in data set [1] of 2.1 µM. The Ratio Ki in the data set listed under Homo sapiens was determined as 125.

As a reminder, the IC50 is the midpoint of a concentration-inhibition curve. By Ki is commonly meant the dissociation constant of the complex between target and ligand, obtained from inhibition or displacement. A lower Ki goes with higher affinity.
